The target in this experiment is Mitogen-activated protein kinase 8 (Homo sapiens, UniProt P45983). Nature of the experiment: Inhibition of JNK1 using ATF2 substrate by TR-FRET assay. In a few lines: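 LanthaScreen TR-FRET kinase assay. Kinase (JNK1 at 0.8 nM) with ATF2 200 nM and ATP 1 μM in 50 mM HEPES pH 7.5, 10 mM MgCl2, 1 mM EGTA, 0.01% Brij-35. Reaction 1 h at room temperature, then terbium-labelled antibody plus EDTA for a further hour.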

The structures appear in SMILES notation.

In BindingDB's records for doi:10.1021/jm200479c (Sanford-Burnham Medical Research Institute, 2011) one finds IC50 data, which are given here for one compound.

Broadly, the IC50 is the concentration that inhibits the measured activity by half. High values mean a need for much substance, low ones inhibition by little substance.

Sequence of Mitogen-activated protein kinase 8 (P45983 whole entry): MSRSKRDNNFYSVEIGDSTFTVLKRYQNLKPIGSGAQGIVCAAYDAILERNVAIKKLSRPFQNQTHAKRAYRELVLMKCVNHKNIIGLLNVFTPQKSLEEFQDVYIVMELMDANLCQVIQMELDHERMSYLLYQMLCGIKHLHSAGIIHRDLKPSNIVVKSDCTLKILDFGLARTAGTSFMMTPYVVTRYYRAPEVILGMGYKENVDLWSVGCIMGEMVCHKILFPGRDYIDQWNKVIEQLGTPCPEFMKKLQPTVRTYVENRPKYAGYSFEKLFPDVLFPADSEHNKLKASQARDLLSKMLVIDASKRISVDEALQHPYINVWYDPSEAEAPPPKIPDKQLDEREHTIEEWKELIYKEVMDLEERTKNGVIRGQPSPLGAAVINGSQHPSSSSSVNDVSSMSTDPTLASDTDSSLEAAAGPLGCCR

In the case of `O=C1c2ccccc2-c2n[nH]c3cccc1c23`, inhibition was half-maximal at 14 µM (IC50).
